For data set [1], the system named is Pseudomonas aeruginosa. Kind of data set: Antimicrobial activity against ciprofloxacin-resistant Pseudomonas aeruginosa AM 85 grown under Mueller-Hinton medium by broth microdilution method. The format is functional. In short, it runs like this:
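AM 85 is a clinical isolate with efflux-mediated ciprofloxacin resistance. Grown overnight at 35 °C in Tryptic Soy Broth, then streaked on Tryptic Soy Agar. CLSI broth microdilution in cation-adjusted Mueller–Hinton broth, pH 7.3. DMSO stock (40 °C warming, 10 min sonication) diluted two-fold, 0.0625–128. MIC is the highest dilution with clear wells.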

The test system of data set [2] is Pseudomonas aeruginosa. Briefly: Antimicrobial activity against ciprofloxacin-resistant Pseudomonas aeruginosa AM 85 grown under succinate minimum medium by broth microdilution method. It counts as functional. In short, it runs like this: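 AM 85 is a clinical isolate with efflux-mediated ciprofloxacin resistance. Overnight growth at 35 °C in Tryptic Soy Broth, then Tryptic Soy Agar plates. CLSI broth microdilution in iron-deprived succinate minimum medium, pH 7.0, with no iron added. Two-fold dilutions (0.0625–128) from a DMSO stock made with 40 °C warming and 10 min sonication. MIC read as the highest dilution with clear wells.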

In data set [3] the test system is Pseudomonas aeruginosa. Briefly: Antimicrobial activity against ciprofloxacin-resistant Pseudomonas aeruginosa AM 85 grown under succinate minimum medium in presence of 1 uM FeCl3 by broth microdilution method. It counts as functional. In short, it runs like this:
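Clinical efflux-mediated ciprofloxacin-resistant isolate AM 85, grown overnight at 35 °C in Tryptic Soy Broth and isolated on Tryptic Soy Agar. CLSI broth microdilution in succinate minimum medium, pH 7.0, supplemented with FeCl3 for iron-enriched conditions. Compounds were dissolved in DMSO (40 °C, 10 min sonication) and serially diluted two-fold, 0.0625–128. MIC is the highest dilution with clear wells.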

Data set [4] can be described thus: Toxicity in human RBC assessed as induction of hemolysis after 1 hr relative to saponin. It counts as cell-based, Erythrocyte. The conditions noted are these: red blood cells (RBC), read-out: Activity. In short, it runs like this: (§1)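 Human red blood cells were washed three times in TRIS buffer (10 mmol/l TRIS, 150 mmol/l NaCl, pH 7.4) and suspended at 0.5% (v/v). 15 µL of test or control solution was added to 235 µL suspension, in triplicate, with 1% saponin as 100% hemolysis and DMSO/TRIS as negative controls. Incubation was 1 h at 37 °C. After centrifugation, supernatant OD was read at 405 nm.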

Data set [5] deals with Pseudomonas aeruginosa. Briefly: Antimicrobial activity against ciprofloxacin-sensitive Pseudomonas aeruginosa DSM 1117 grown under Mueller-Hinton medium by broth microdilution method. The format is functional. In a few lines:
(§2)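 Overnight cultures at 35 °C in Tryptic Soy Broth were streaked on Tryptic Soy Agar, and inocula were prepared per CLSI. Broth microdilution used two-fold serial dilutions of 0.0625–128 µg/mL from DMSO stocks made with gentle heating (40 °C) and 10 min sonication. Ciprofloxacin served as control in each series. MIC was the highest dilution with clear wells. Media: cation-adjusted Mueller–Hinton, pH 7.3; succinate minimum medium, pH 7.0, without or with 1 µM FeCl3 added.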
For orientation: In broth dilution the organism is exposed to a series of concentrations in liquid medium.

Data set [6] relates to Pseudomonas aeruginosa. Briefly: Antimicrobial activity against ciprofloxacin-sensitive Pseudomonas aeruginosa DSM 1117 grown under succinate minimum medium by broth microdilution method. It counts as functional. In short, it runs like this:
as §2

Data set [7] relates to Pseudomonas aeruginosa. Kind of data set: Antimicrobial activity against ciprofloxacin-sensitive Pseudomonas aeruginosa DSM 1117 grown under succinate minimum medium in presence of 1 uM FeCl3 by broth microdilution method. It counts as functional. In a few lines: as §2
Data set [8] in a line: Toxicity in human RBC assessed as induction of hemolysis at 384 ug/ml after 1 hr relative to saponin. The format is cell-based, Erythrocyte. Conditions: red blood cells (RBC), read-out: Activity; call rule not given here. In short, it runs like this: as §1
Data set [9] in a line: Toxicity in human RBC assessed as induction of hemolysis up to 384 ug/ml after 1 hr relative to saponin. The format is cell-based, Erythrocyte. The conditions noted are these: red blood cells (RBC), read-out: Activity. In a few lines: as §1
The nature of data set [10]: Induction of iron complexation in mixed H2O/DMSO solvent mixture (0.2 mole fraction of DMSO) at 1:3 mixture of […] at 25 degC at 3.0 <pH <4.1 by UV-visible spectrophotometry. The format is physicochemical. In a few lines:
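UV–visible spectra of 1:3 iron(III):ligand solutions were recorded across pH in H2O/DMSO at 0.2 DMSO mole fraction, 25 °C. pH was adjusted by automatic titrator addition of 0.1 M KOH prepared in the same solvent. The glass electrode was calibrated by titrating 0.1 M HCl with KOH in H2O/DMSO.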

Each structure is given as a SMILES string. In brackets after ≈: the same amount, converted by molar mass.

As usually defined, the MIC is the lowest concentration found to suppress growth. On to `O=C(O)c1cn(C2CC2)c2cc(N3CCNCC3)c(F)cc2c1=O` [CIPROFLOXACIN], for which the MIC in the data set on Pseudomonas aeruginosa [1] is 16 µg/mL (≈ 48.3 µM); against Pseudomonas aeruginosa [2], 16 µg/mL (≈ 48.3 µM); in the data set on Pseudomonas aeruginosa [3] it was 32 µg/mL. Also, the hemolysis at 1 h in data set [4] is < 10%.

In the case of `O=C(CCN1CCN(c2cc3c(cc2F)c(=O)c(C(=O)O)cn3C2CC2)CC1)OCC(CCCNC(=O)c1cccc(O)c1O)(CCCNC(=O)c1cccc(O)c1O)CCCNC(=O)c1cccc(O)c1O`, the MIC against Pseudomonas aeruginosa [5] is > 128 µg/mL; in the data set with Pseudomonas aeruginosa [6] it was > 128 µg/mL; with Pseudomonas aeruginosa [7], 64 µg/mL; against Pseudomonas aeruginosa [1], > 128 µg/mL; against Pseudomonas aeruginosa [2] it was > 128 µg/mL; in the data set with Pseudomonas aeruginosa [3], > 128 µg/mL. The hemolysis at 1 h in [4] is < 10%.

`O=C(O)CN1CCN(c2cc3c(cc2F)c(=O)c(C(=O)O)cn3C2CC2)CC1`: the MIC against Pseudomonas aeruginosa [5] is 0.25 µg/mL (≈ 0.642 µM); in the data set with Pseudomonas aeruginosa [6] it was 0.125 µg/mL (≈ 0.321 µM); in the data set with Pseudomonas aeruginosa [7] it was 0.125 µg/mL; with Pseudomonas aeruginosa [1] it was 16 µg/mL (≈ 41.1 µM); in the data set with Pseudomonas aeruginosa [2] it was 16 µg/mL (≈ 41.1 µM); with Pseudomonas aeruginosa [3] it was 16 µg/mL. In addition, the hemolysis at 1 h, 384 ug/ml in data set [8] was found to be 40%.

For `COC(=O)CN1CCN(c2cc3c(cc2F)c(=O)c(C(=O)O)cn3C2CC2)CC1`, the MIC in the data set with Pseudomonas aeruginosa [5] is 8 µg/mL (≈ 19.8 µM); in the data set on Pseudomonas aeruginosa [6], 16 µg/mL (≈ 39.7 µM); in the data set with Pseudomonas aeruginosa [7], 16 µg/mL; in the data set with Pseudomonas aeruginosa [1], > 128 µg/mL; against Pseudomonas aeruginosa [2], > 128 µg/mL; in the data set on Pseudomonas aeruginosa [3], > 128 µg/mL. Besides, in data set [9], the hemolysis at 1 h was < 10%.

For `O=C(O)c1cn(C2CC2)c2cc(N3CCN(C(=O)c4cccc(O)c4O)CC3)c(F)cc2c1=O`, the MIC is > 128 µg/mL with Pseudomonas aeruginosa [5]; 32 µg/mL (≈ 68.5 µM) in the data set with Pseudomonas aeruginosa [6]; 16 µg/mL in the data set with Pseudomonas aeruginosa [7]; > 128 µg/mL against Pseudomonas aeruginosa [1]; 64 µg/mL (≈ 137 µM) against Pseudomonas aeruginosa [2]; 32 µg/mL with Pseudomonas aeruginosa [3]. Further, the hemolysis at 1 h in data set [9] is < 10%. Also, the result in data set [10] was Active.

Consider `O=C(CN1CCN(c2cc3c(cc2F)c(=O)c(C(=O)O)cn3C2CC2)CC1)OCC(CCCNC(=O)c1cccc(O)c1O)(CCCNC(=O)c1cccc(O)c1O)CCCNC(=O)c1cccc(O)c1O`, for which the MIC against Pseudomonas aeruginosa [5] is 8 µg/mL (≈ 8.02 µM); in the data set with Pseudomonas aeruginosa [6], 8 µg/mL (≈ 8.02 µM); in the data set with Pseudomonas aeruginosa [7], 4 µg/mL; against Pseudomonas aeruginosa [1] it was > 128 µg/mL; with Pseudomonas aeruginosa [2] it was > 128 µg/mL; in the data set with Pseudomonas aeruginosa [3], > 128 µg/mL. Further, the hemolysis at 1 h in data set [4] was < 10%.

For the compound `O=C(CCCN1CCN(c2cc3c(cc2F)c(=O)c(C(=O)O)cn3C2CC2)CC1)OCC(CCCNC(=O)c1cccc(O)c1O)(CCCNC(=O)c1cccc(O)c1O)CCCNC(=O)c1cccc(O)c1O`, the MIC against Pseudomonas aeruginosa [5] is 64 µg/mL (≈ 62.4 µM); against Pseudomonas aeruginosa [6], 64 µg/mL (≈ 62.4 µM); in the data set with Pseudomonas aeruginosa [7], 32 µg/mL; against Pseudomonas aeruginosa [1], > 128 µg/mL; against Pseudomonas aeruginosa [2], > 128 µg/mL; in the data set on Pseudomonas aeruginosa [3], > 128 µg/mL. Further, in data set [4], the hemolysis at 1 h is < 10%.

Regarding `O=C(NCCCC(CCCNC(=O)c1cccc(O)c1O)(CCCNC(=O)c1cccc(O)c1O)C(=O)N1CCN(c2cc3c(cc2F)c(=O)c(C(=O)O)cn3C2CC2)CC1)c1cccc(O)c1O`, the MIC in the data set with Pseudomonas aeruginosa [5], against Pseudomonas aeruginosa [6], in the data set with Pseudomonas aeruginosa [7], against Pseudomonas aeruginosa [1], against Pseudomonas aeruginosa [2] and in the data set with Pseudomonas aeruginosa [3] was > 128 µg/mL throughout. The hemolysis at 1 h, 384 ug/ml in data set [8] is 40%.

The values are drawn from ChEMBL document CHEMBL3351518, “Synthesis and antibacterial activity of catecholate-ciprofloxacin conjugates” (Bioorg Med Chem, 2014).
